Test results: PubChem BioAssay AID602172 (The Scripps Research Institute Molecular Screening Center, 2012)
The source made the active and inactive calls.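 How the source made its calls: active means DNA binding activation reaching at least 20% of the dioxin reference response; inactive means the rest.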

Molecular target: Aryl hydrocarbon receptor (Cavia porcellus)
Assay: enhancers of AHR:DRE complex formation, late-stage follow-up, mechanism study for AHR activator project, cell lysate, guinea pig liver cytosol, radiometric EMSA (AID 602172)
Conditions: radiometric gel
In short: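 Measured by – native 4% PAGE gel shift, phosphorimager quantification · Assay system – male Hartley guinea pig liver cytosol containing AHR · Quantity – 8 mg/mL cytosolic protein · Timing – compound exposure of cytosol 2.5 h, room temperature · Measure – AHR:DRE complex amount as percent of 20 nM TCDD · Controls – TCDD 20 nM reference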

Row | EC50 | Structure (SMILES)
1 | 1000 nM | Cc1nc(N)nc(Nc2ccc(Cl)cc2)c1Br
2 | 500 nM | Cc1ccc(-c2cc(-c3cccs3)[nH]n2)c(O)c1

Same assay, conditions: radiometric gel, at 10 µM, hits give high values

Row | DNA binding activation (% of TCDD) | Structure (SMILES)
3 | 18% (inactive) | COc1ccc(NC(=O)c2cccc3c(Br)cccc23)cc1
4 | 12.1% (inactive) | CCCC(=O)Nc1nn(C)c2nc3cc(C)ccc3cc12
5 | 21.6% | O=C(Nc1cccc(Cl)c1)c1cccnn1
6 | 40.4% | Cc1ccccc1-c1nc(-c2cccnc2)no1
7 | 3.2% (inactive) | O=C(CN1CCOCC1)Nc1nc2ccc([N+](=O)[O-])cc2s1
8 | 3.7% (inactive) | Cc1nnc(N2C(=O)c3cccc4c([N+](=O)[O-])ccc(c34)C2=O)s1
9 | 21% | O=C(Nc1ccon1)c1cnc2sccn2c1=O
10 | 67.8% | COc1cc2ccccc2cc1C(=O)Nc1ccc(C)cc1
11 | 20.2% | COc1ccc(Cl)cc1C(=O)Nc1ccc(N(C)C(C)=O)cc1
12 | 4.4% (inactive) | Cc1c(-c2ccn[nH]2)cc(NC(=O)c2ccc(Cl)cc2)c(=O)n1N
13 | 10% (inactive) | COc1ccc(C(=O)Nc2cc(OC)c(NC(=O)c3ccco3)cc2OC)cc1
14 | 5.2% (inactive) | COC(=O)c1ccccc1NC(=O)Cn1ccnc1
15 | 20% (inactive) | CCOc1ccccc1NC(=O)c1ccc2nccnc2c1
16 | 8.2% (inactive) | CCOc1ccc(-c2cc(C)n3nc(C(N)=O)cc3n2)cc1
17 | 7% (inactive) | CCC(=O)Nc1cc(OC)c(NC(=O)c2ccccc2)cc1OC
18 | 37% | Cn1c(N)c(C(=O)Nc2ccccc2F)sc1=S

Row | DNA binding activation (% of TCDD) | Structure (SMILES)
19 | 27.8% | Cn1c(C(=O)N2CCC(C(N)=O)CC2)cc2cc(Cl)ccc21
20 | 5.3% (inactive) | CC(=O)c1ccc(NC(=O)c2cc(Cl)nc3ccccc23)cc1
21 | 46.8% | CCOc1ccc(NC(=O)c2cc3ccccc3cc2OC)cc1
22 | 6.4% (inactive) | COc1ccccc1NC(=O)c1ccc(C(=O)Nc2ccccc2OC)nc1
23 | 15.3% (inactive) | CCOC(=O)Cc1cc(-c2ccc(O)cc2)nc2ccc3ccccc3c12
24 | 15% (inactive) | COc1ccccc1NC(=O)c1ccc2c(c1)nnn2C
25 | 10% (inactive) | COc1ccccc1NC(=O)Nc1cccnc1
26 | 17.6% (inactive) | Cc1ccc(Nc2ncccc2C(N)=O)cc1
27 | 8.6% (inactive) | Cc1cc(Nc2ccc(Br)cc2)n2nc(C)nc2n1
28 | 42% | COc1ccccc1C(=O)Nc1ccc(N2CCCCC2)cc1
29 | 7.8% (inactive) | Cc1csc(SCC(=O)Nc2ccc(Cl)cn2)n1
30 | 58.6% | CN(C)c1nc(N)nc(-c2nc3ccccc3s2)n1
31 | 5.4% (inactive) | CN1CCN(CCCNC(=O)c2cc3c(-c4ccc(Cl)cc4)nn(C)c3s2)CC1
32 | 59.4% | O=C1c2ccccc2-c2nc3ccccc3nc21
33 | 17% (inactive) | COc1cc2c(cc1NC(=O)Nc1ccc(C)cc1)oc1ccccc12
